Measurements taken from ChEMBL document CHEMBL3856273, “Design, synthesis and biological evaluation of potential antibacterial butyrolactones” (Bioorg Med Chem, 2016).
Converted amounts (≈) assume the structure as drawn.

Columns and labels:
[1] = tested on: Streptococcus gordonii; assay: Antibacterial activity against Streptococcus gordonii DL1 incubated for 24 hrs under anaerobic condition by agar dilution method; assay type: functional; conditions: DL1, 24 h
Procedure, shortened: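 Columbia agar with horse blood containing compound at 300, 250, 200, 150, 100, 90, 80 or 70 µg/mL. Doxycycline positive control at 1:2 dilutions from 1.31 µg/mL; DMSO + methanol and water as negative controls. 2 µl spots of 10^5 CFU/mL inoculum, anaerobic incubation 24 h. MIC taken as lowest concentration preventing growth. Done three times.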

[2] = tested on: Streptococcus gordonii; assay: Antibacterial activity against Streptococcus gordonii DL1 preincubated for 24 hrs under anaerobic condition followed by incubation in columbia petri plates for 24 hrs by broth microdilution method; assay type: functional
Procedure, shortened: (§1)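 CLSI broth microdilution in BHI. Compounds serially diluted 1:2 from 300 µg/mL; doxycycline control from 32.8 µg/mL; solvent mix also diluted. Wells inoculated with 3x10^7 CFU/mL, incubated 24 h anaerobically. MIC is the lowest clear well. Clear wells are plated on Columbia agar for 24 h; MBC is the lowest concentration killing ≥99% of inoculum.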

[3] = tested on: Streptococcus gordonii; assay: Bactericidal activity against Streptococcus gordonii DL1 preincubated for 24 hrs under anaerobic condition followed by incubation in columbia petri plates for 24 hrs by broth microdilution method; assay type: functional; procedure, shortened: as §1
[4] = Cytotoxicity against human Ca9-22 cells assessed as cell death at MIC after 24 hrs by LDH assay; assay type: toxicity, cell-based; conditions: ca9-22, 24 h
Procedure, shortened: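 Ca9-22 gingival epithelial cells were grown in DMEM with 10% heat-inactivated FBS and 2 mM L-glutamine at 37 °C, 5% CO2, then trypsinized and seeded at 70 000 cells/well for 24 h. Compound was applied for 24 h, with medium-only and Triton 1% controls (Triton = 100% cytotoxicity). Supernatant was mixed with CytoTox reagent for 30 min in the dark at room temperature, then stopped, and OD was read at 490 nm. Three experiments, each in triplicate.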

[5] = Cytotoxicity against human THP1 cells assessed as cell death at MIC after 24 hrs by LDH assay; assay type: toxicity, cell-based; conditions: thp-1, 24 h
Procedure, shortened: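 THP-1 cells were grown in RPMI 1640 with 1 mM pyruvate, 10% FBS and 2 mM L-glutamine at 37 °C, 5% CO2. They were seeded at 70 000 cells/well and differentiated with PMA 10 ng/mL for 72 h. Medium was replaced with compound for 24 h, with medium-only and Triton 1% controls (Triton = 100%). LDH release was measured in supernatant with CytoTox reagent for 30 min in the dark at room temperature, then stopped, and OD was read at 490 nm. Three experiments, each in triplicate.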

[6] = Cytotoxicity against human Ca9-22 cells assessed as cell viability at MIC after 24 hrs by MTT assay relative to control; assay type: toxicity, cell-based; conditions: read-out: Activity
[7] = Cytotoxicity against human THP1 cells assessed as cell viability at MIC after 24 hrs by MTT assay relative to control; assay type: toxicity, cell-based, THP-1; conditions: read-out: Activity
Procedure, shortened: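 THP-1 grown in RPMI with pyruvate, Hepes and 10% FBS. Seeded at 70 000 cells/well and differentiated with PMA 10 ng/mL for 72 h. Medium removed, then compound at its MIC added for 24 h; Triton 1% positive control. MTT from 5 mg/mL stock for 4 h at 37 °C; acid-isopropanol solubilization; OD 595/655 nm as % of untreated. Three experiments in triplicate.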

[8] = tested on: Streptococcus gordonii; assay: Potency index, ratio of doxycycline MBC=>99 to compound MBC=>99 for Streptococcus gordonii DL1; assay type: functional

Structure (SMILES)	MIC [1]	MIC [2]	MBC=>99 [3]	mortality [4]	mortality [5]	viability at 24 h [6]	viability at 24 h [7]	Ratio [8]
C=C[C@H]1CC(=O)O[C@@H]1CCCCCCCCC	> 300 µg/mL	75 µg/mL (≈ 315 µM)	150 µg/mL (≈ 629 µM)	–	–	–	–	–
CCCCCCCCC[C@H]1OC(=O)C[C@H]1O	300 µg/mL (≈ 1310 µM)	150 µg/mL (≈ 657 µM)	300 µg/mL (≈ 1310 µM)	–	–	–	–	–
CCCCCCC[C@@H]1OC(=O)C(C)=C1C(=O)O	> 300 µg/mL	> 300 µg/mL	>300 µg/mL	–	–	–	–	–
CCCCCCCCC[C@@H]1C=CC(=O)O1	300 µg/mL (≈ 1430 µM)	150 µg/mL (≈ 713 µM)	300 µg/mL (≈ 1430 µM)	–	–	–	–	–
C[C@H]1c2cccc(O)c2C(=O)C2=C(O)[C@]3(O)C(=O)C(C(N)=O)=C(O)[C@@H](N(C)C)[C@@H]3[C@@H](O)[C@@H]21.O [DOXYCYCLINE]	0.41 µg/mL	0.51 µg/mL	32.8 µg/mL	–	–	–	–	–
CCCCCCCCCCCCC[C@H]1OC(=O)C[C@H]1O	> 300 µg/mL	75 µg/mL (≈ 264 µM)	150 µg/mL (≈ 527 µM)	–	–	–	–	–
CCCCCCCCC[C@H]1OC(=O)C(C)=C1C(=O)O	150 µg/mL (≈ 559 µM)	150 µg/mL (≈ 559 µM)	>300 µg/mL	–	–	–	–	–
CCCCCCCCCCCCC[C@@H]1C=CC(=O)O1	> 300 µg/mL	75 µg/mL (≈ 282 µM)	75 µg/mL (≈ 282 µM)	–	–	–	–	–
CCCCCCCCCCCCCCCC[C@@H]1OC(=O)C(C)=C1C(=O)O	> 300 µg/mL	9.38 µg/mL (≈ 25.6 µM)	9.38 µg/mL (≈ 25.6 µM)	12%	10%	96%	106%	3
CCCCCCCCCCCCCCC[C@@H]1OC(=O)C(C)=C1C(=O)O	200 µg/mL (≈ 567 µM)	9.38 µg/mL (≈ 26.6 µM)	18.75 µg/mL (≈ 53.2 µM)	9.6%	20%	100%	107%	2
CCCCCCCCCCCCC[C@@H]1OC(=O)C(C)=C1C(=O)O	90 µg/mL (≈ 277 µM)	4.69 µg/mL (≈ 14.5 µM)	18.75 µg/mL (≈ 57.8 µM)	–	–	–	–	–
CCCCCCCCC[C@@H]1OC(=O)C(C)=C1C(=O)O	150 µg/mL (≈ 559 µM)	150 µg/mL (≈ 559 µM)	>300 µg/mL	–	–	–	–	–
CCCCCCCCCCCCC[C@H]1OC(=O)C(C)=C1C(=O)O	90 µg/mL (≈ 277 µM)	4.69 µg/mL (≈ 14.5 µM)	18.75 µg/mL (≈ 57.8 µM)	–	–	–	–	–
C=C[C@H]1CC(=O)O[C@@H]1CCCCCCCCCCCCC	> 300 µg/mL	75 µg/mL (≈ 255 µM)	75 µg/mL (≈ 255 µM)	–	–	–	–	–
